# Measured values taken from ChEMBL document CHEMBL1212700, “Small-molecule aggregates inhibit amyloid polymerization” (Nat Chem Biol, 2008).
# Active and inactive are the calls of the source. The calls are words filed in the database; no cut-off is given here.
# Legend:
# [1] = target: T1, Eukaryotic peptide chain release factor GTP-binding subunit (Saccharomyces cerevisiae) (UniProt P05453); conditions: at 50 µM
# T1 sequence (whole entry): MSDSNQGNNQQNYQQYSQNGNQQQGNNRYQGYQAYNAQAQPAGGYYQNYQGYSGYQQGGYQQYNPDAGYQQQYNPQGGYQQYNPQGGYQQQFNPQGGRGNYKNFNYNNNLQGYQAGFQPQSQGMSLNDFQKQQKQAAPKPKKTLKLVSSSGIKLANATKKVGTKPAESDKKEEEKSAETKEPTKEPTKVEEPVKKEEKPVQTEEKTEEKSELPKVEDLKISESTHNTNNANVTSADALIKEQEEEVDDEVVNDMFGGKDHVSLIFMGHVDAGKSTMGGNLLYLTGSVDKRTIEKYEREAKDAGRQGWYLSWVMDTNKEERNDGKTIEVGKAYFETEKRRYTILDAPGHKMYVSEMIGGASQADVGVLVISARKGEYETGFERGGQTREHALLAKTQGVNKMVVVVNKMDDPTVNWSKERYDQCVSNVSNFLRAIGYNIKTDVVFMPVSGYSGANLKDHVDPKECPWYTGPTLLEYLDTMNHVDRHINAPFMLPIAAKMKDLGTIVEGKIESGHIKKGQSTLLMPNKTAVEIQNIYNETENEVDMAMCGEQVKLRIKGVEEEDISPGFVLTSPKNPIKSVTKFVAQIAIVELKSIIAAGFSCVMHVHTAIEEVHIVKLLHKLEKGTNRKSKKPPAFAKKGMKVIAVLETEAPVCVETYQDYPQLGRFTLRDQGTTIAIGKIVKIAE
# [2] = target: T1, Eukaryotic peptide chain release factor GTP-binding subunit (Saccharomyces cerevisiae); conditions: at 50 µM; remark: listed apart in the source
# [3] = species: Mus musculus; conditions: at 50 µM
# [4] = target: T1, Eukaryotic peptide chain release factor GTP-binding subunit (Saccharomyces cerevisiae); assay: Inhibition of polyhistidine tagged yeast prion protein Sup35 expressed in Escherichia coli BL21 (DE3) assessed as inhibition of amyloid polymerization at 30 uM by thioflavin T fluorescence assay relative to untreated control
# In short: (§1)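 Sup35 fibrillization followed by thioflavin T fluorescence in seeded and unseeded polymerization reactions. For BSA lines, BSA added from a 20 mg ml−1 solution to a final 5 mg ml−1. Inhibition is relative to untreated reactions.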
# [5] = target: T1, Eukaryotic peptide chain release factor GTP-binding subunit (Saccharomyces cerevisiae); assay: Inhibition of polyhistidine tagged yeast prion protein Sup35 expressed in Escherichia coli BL21 (DE3) assessed as inhibition of amyloid polymerization at 30 uM in presence of 5 mg/ml BSA by thioflavin T fluorescence assay relative to untreated control
# In short: as §1
# [6] = species: Mus musculus; assay: Inhibition of mouse prion protein (89-230) assessed as inhibition of amyloid polymerization at 25 uM by thioflavin T fluorescence assay relative to untreated control
# In short: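 Mouse prion protein (recMoPrP) fibrillization monitored by thioflavin T fluorescence; reactions contained 3 M urea.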
# [7] = species: Mus musculus; assay: Inhibition of mouse prion protein (89-230) assessed as assessed as coating of prion protein with […] particles at 50 uM by transmission electron microscopy
# In short: (§2)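 Preformed fibres (recMoPrP at 50 μM compound, Sup35 at 100 μM compound) were mixed with compound, then examined by transmission electron microscopy for colloidal particles coating the fibres.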
# [8] = species: Mus musculus; assay: Inhibition of mouse prion protein (89-230) assessed as assessed as inhibition of fiber formation at 50 uM by transmission electron microscopy
# In short: (§3)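 Transmission electron microscopy of recMoPrP (50 μM compound) or Sup35 (100 μM compound) polymerized in the presence of compound, scored for fibre formation.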
# [9] = target: T1, Eukaryotic peptide chain release factor GTP-binding subunit (Saccharomyces cerevisiae); assay: Inhibition of yeast prion protein Sup35 infection of PSI yeast spheroplast cells at 200 uM
# In short: (§4)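 Yeast made infection-competent by enzymatic digestion of the cell wall, then exposed to Sup35 prion with compound; infectivity scored. EC50 derived from a 40–200 μM concentration series.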
# [10] = target: T1, Eukaryotic peptide chain release factor GTP-binding subunit (Saccharomyces cerevisiae); assay: Inhibition of polyhistidine tagged yeast prion protein Sup35 expressed in Escherichia coli BL21 (DE3) assessed as inhibition of amyloid polymerization at 5 uM by thioflavin T fluorescence assay relative to untreated control
# In short: as §1
# [11] = target: T1, Eukaryotic peptide chain release factor GTP-binding subunit (Saccharomyces cerevisiae); assay: Inhibition of polyhistidine tagged yeast prion protein Sup35 expressed in Escherichia coli BL21 (DE3) assessed as inhibition of amyloid polymerization at 5 uM in presence of 5 mg/ml BSA by thioflavin T fluorescence assay relative to untreated control
# In short: as §1
# [12] = Inhibition of Beta-lactamase at 4 uM by nitrocefin hydrolysis assay
# [13] = Inhibition of Beta-lactamase at 4 uM in presence of 0.01% Triton X-100 by nitrocefin hydrolysis assay
# [14] = target: T2, Eukaryotic peptide chain release factor GTP-binding subunit (Saccharomyces cerevisiae, UniProt P05453); assay: Inhibition of polyhistidine tagged yeast prion protein Sup35 expressed in Escherichia coli BL21 (DE3) assessed as inhibition of amyloid polymerization by thioflavin T fluorescence assay relative to untreated control
# T2 sequence (P05453 whole entry): T1 sequence (whole entry)
# In short: as §1
# [15] = Inhibition of dynamic light scattering at 2 uM by thioflavin T fluorescence assay relative to untreated control; assay type: physicochemical
# In short: (§5)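 Sup35 polymerization followed by dynamic light scattering rather than ThT fluorescence, as a control for spectroscopic interference; percent inhibition of the DLS signal.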
# [16] = Inhibition of dynamic light scattering at 20 uM by thioflavin T fluorescence assay relative to untreated control; assay type: physicochemical
# In short: as §5
# [17] = target: T1, Eukaryotic peptide chain release factor GTP-binding subunit (Saccharomyces cerevisiae); assay: Inhibition of polyhistidine tagged yeast prion protein Sup35 expressed in Escherichia coli BL21 (DE3) assessed as coating of prion protein with […] particles at 100 uM by transmission electron microscopy
# In short: as §2
# [18] = target: T1, Eukaryotic peptide chain release factor GTP-binding subunit (Saccharomyces cerevisiae); assay: Inhibition of polyhistidine tagged yeast prion protein Sup35 expressed in Escherichia coli BL21 (DE3) assessed as inhibition of fiber formation at 100 uM by transmission electron microscopy
# In short: as §3
# [19] = Inhibition of dynamic light scattering at 25 uM by thioflavin T fluorescence assay relative to untreated control; assay type: physicochemical
# In short: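 Sup35 fibrillization was tracked by dynamic light scattering, which served as a check against spectroscopic interference in the thioflavin T fluorescence read-out. Inhibition was scored against the reaction without compound.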
# [20] = target: T1, Eukaryotic peptide chain release factor GTP-binding subunit (Saccharomyces cerevisiae); assay: Inhibition of polyhistidine tagged yeast prion protein Sup35 expressed in Escherichia coli BL21 (DE3) assessed as inhibition of amyloid polymerization at 50 uM in presence of 0.5% seed fibres by thioflavin T fluorescence assay relative to untreated control
# In short: (§6)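 Seeded Sup35 polymerization read by thioflavin T fluorescence, with seed at 0.5%, 1% or 5% and compound at fixed 50 μM. Preincubation line: 5-min preincubation before polymerization.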
# [21] = target: T1, Eukaryotic peptide chain release factor GTP-binding subunit (Saccharomyces cerevisiae); assay: Inhibition of polyhistidine tagged yeast prion protein Sup35 expressed in Escherichia coli BL21 (DE3) assessed as inhibition of amyloid polymerization at 50 uM in presence of 1% seed fibres by thioflavin T fluorescence assay relative to untreated control
# In short: as §6
# [22] = target: T1, Eukaryotic peptide chain release factor GTP-binding subunit (Saccharomyces cerevisiae); assay: Inhibition of polyhistidine tagged yeast prion protein Sup35 expressed in Escherichia coli BL21 (DE3) assessed as inhibition of amyloid polymerization at 50 uM in presence of 5% seed fibres by thioflavin T fluorescence assay relative to untreated control
# In short: as §6
# [23] = test system: Saccharomyces cerevisiae; assay: Toxicity in PSI yeast spheroplast cells infected with yeast prion protein Sup35; assay type: organism-based
# [24] = target: T1, Eukaryotic peptide chain release factor GTP-binding subunit (Saccharomyces cerevisiae); assay: Inhibition of polyhistidine tagged yeast prion protein Sup35 expressed in Escherichia coli BL21 (DE3) assessed as inhibition of amyloid polymerization at 100 uM by thioflavin T fluorescence assay relative to untreated control
# In short: as §1
# [25] = target: T1, Eukaryotic peptide chain release factor GTP-binding subunit (Saccharomyces cerevisiae); assay: Inhibition of polyhistidine tagged yeast prion protein Sup35 expressed in Escherichia coli BL21 (DE3) assessed as inhibition of amyloid polymerization preincubation of seed fibers and compound for 5 mins at 100 uM by thioflavin T fluorescence assay relative to untreated control
# [26] = Inhibition of Beta-lactamase at 50 uM by nitrocefin hydrolysis assay
# [27] = Inhibition of Beta-lactamase at 50 uM in presence of 0.01% Triton X-100 by nitrocefin hydrolysis assay
# [28] = target: T1, Eukaryotic peptide chain release factor GTP-binding subunit (Saccharomyces cerevisiae); assay: Inhibition of polyhistidine tagged yeast prion protein Sup35 expressed in Escherichia coli BL21 (DE3) assessed as inhibition of amyloid polymerization at 10 uM by thioflavin T fluorescence assay relative to untreated control
# In short: as §1
# [29] = target: T1, Eukaryotic peptide chain release factor GTP-binding subunit (Saccharomyces cerevisiae); assay: Inhibition of polyhistidine tagged yeast prion protein Sup35 expressed in Escherichia coli BL21 (DE3) assessed as inhibition of amyloid polymerization at 10 uM in presence of 5 mg/ml BSA by thioflavin T fluorescence assay relative to untreated control
# In short: as §1
# [30] = Inhibition of Beta-lactamase at 35 uM by nitrocefin hydrolysis assay
# [31] = Inhibition of Beta-lactamase at 35 uM in presence of 0.01% Triton X-100 by nitrocefin hydrolysis assay
# [32] = Inhibition of Beta-lactamase at 30 uM by nitrocefin hydrolysis assay
# [33] = Inhibition of Beta-lactamase at 30 uM in presence of 0.01% Triton X-100 by nitrocefin hydrolysis assay
# [34] = target: T1, Eukaryotic peptide chain release factor GTP-binding subunit (Saccharomyces cerevisiae); assay: Inhibition of yeast prion protein Sup35 infection of PSI yeast spheroplast cells at 100 uM
# In short: as §4
# [35] = Inhibition of Beta-lactamase at 25 uM by nitrocefin hydrolysis assay
# [36] = Inhibition of Beta-lactamase at 25 uM in presence of 0.01% Triton X-100 by nitrocefin hydrolysis assay
structure (smiles),measurement,setting,value
Clc1ccc(CSC(Cn2ccnc2)c2ccc(Cl)cc2Cl)cc1 (stereo not given),inhibition,[1],75.5%
same,inhibition,[2],10.1%
same,inhibition,[3],100%
OC(Cn1cncn1)(Cn1cncn1)c1ccc(F)cc1F,inhibition,[1],0%
same,inhibition,[2],9%
same,inhibition,[3],5.9%
CC(=O)c1c(O)c(C)c(O)c(Cc2c(O)c3c(c(C(=O)/C=C/c4ccccc4)c2O)OC(C)(C)C=C3)c1O,inhibition,[4],99.4%
same,inhibition,[5],40.5%
same,inhibition,[6],71.1%
same,inhibition,[7],Active
same,inhibition,[8],Active
same,inhibition,[9],Active
Nc1c(/N=N/c2ccc(-c3ccc(/N=N/c4cc(S(=O)(=O)O)c5ccccc5c4N)cc3)cc2)cc(S(=O)(=O)O)c2ccccc12,inhibition,[10],100%
same,inhibition,[11],100%
same,inhibition,[12],92%
same,inhibition,[13],20%
same,inhibition,[3],100%
O=C1C(I)=CC(=C(c2ccccc2C(=O)O)C2C=C(I)C(=O)C(I)=C2)C=C1I [TERAIODOPHENOLPHATHALIN],inhibition,[4],99.3%
same,IC50,[14],2500 nM
same,inhibition,[5],6.8%
same,inhibition (INH),[15],30%
same,inhibition (INH),[16],99%
same,inhibition,[17],Active
same,inhibition,[18],Active
same,inhibition,[9],Active
same,inhibition,[3],0%
Clc1ccccc1C(c1ccccc1)(c1ccccc1)n1ccnc1 [CLOTRIMAZOLE],inhibition (INH),[19],98%
same,inhibition,[6],21.5%
same,inhibition,[20],99%
same,inhibition,[21],95%
same,inhibition,[22],30%
same,Activity,[23],Toxic
same,inhibition,[24],79%
same,inhibition,[25],94%
same,inhibition,[1],62.7%
same,inhibition,[2],5.6%
CCN(CC)CC(=O)Nc1c(C)cccc1C,inhibition,[6],0%
same,inhibition,[9],Active
same,inhibition,[1],1.1%
same,inhibition,[2],0%
O=C1NC(=O)c2cc(Nc3ccccc3)c(Nc3ccccc3)cc21,inhibition,[6],73.6%
same,inhibition,[9],Active
same,inhibition,[26],97%
same,inhibition,[27],0.7%
same,inhibition,[1],87.1%
same,inhibition,[2],44.7%
Oc1ccc(/N=N/c2ccc(Br)cc2)cc1,inhibition,[28],36.4%
same,inhibition,[29],2.1%
same,inhibition,[6],100%
same,Activity,[23],Toxic
Cc1cc(/N=N/c2ccc(-c3ccc(/N=N/c4cc(C)c(O)c(C(=O)O)c4)cc3)cc2)c(C(=O)O)cc1O,inhibition,[30],50%
same,inhibition,[31],0%
O=c1cc(-c2ccccc2)oc2cc(O)c(O)c(O)c12,inhibition,[9],Active
same,inhibition,[32],51.8%
same,inhibition,[33],0%
same,inhibition,[1],95.4%
same,inhibition,[2],17.6%
same,inhibition,[3],34.3%
COC(=O)C1=C(C)NC(C)=C(C(=O)OCCN(C)Cc2ccccc2)C1c1cccc([N+](=O)[O-])c1 (stereo not given),inhibition,[9],Active
same,inhibition,[34],50%
same,inhibition,[24],55%
same,inhibition,[25],88%
same,inhibition,[1],61.5%
same,inhibition,[2],0%
same,inhibition,[3],22.7%
Oc1c(I)cc(Cl)c2cccnc12,inhibition,[35],51.6%
same,inhibition,[36],6.4%
same,inhibition,[1],54.7%
same,inhibition,[2],0%
same,inhibition,[3],0%
